TRPC6 act = mouse TRPC6 channel activators, primary screen, cell-based, HEK293, membrane potential dye | B-score at 10 µM | 310,000 tested, 0.13% active | Short transient receptor potential channel 6 (Mus musculus), Q61143 | HEK293-TRPC6 membrane potential dye fluorescence; stronger effect = higher value;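 active means B-score of the integrated fluorescence ratio above library mean plus 3 SD, and starting fluorescence ratio within library mean plus 5 SD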;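 further: higher score means more depolarization so channel activation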
TRPC4 PAM = positive allosteric modulators of TRPC4, primary screen, cell-based, mouse TRPC4beta, HEK293 mu-opioid, Fluo-4 calcium; Short transient receptor potential channel 4 (Mus musculus), Q9QUQ5; DAMGO EC20, Fluo-4 Ca2+ flux; stronger effect = higher value; B-score at 10 µM; 310,000 tested, 0.42% active; AID 2227, 2009;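 active means B-score of calcium response area above 5 SD of library B-scores, with initial fluorescence ratio within 5 SD of library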;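 further: B-score of integrated fluorescence ratio over time as area under calcium response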
DNA FID counter = compounds displacing fluorescent DNA intercalator, primary screen, artefact control for HCV NS3 helicase inhibitor project, biochemical, FID fluorescence. DNA fluorescent intercalator displacement. 290,000 tested, 0.17% active. inhibition, % at 7.9 µM. AID 1845, 2009; in the data active means inhibition above about 37%;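 further: 0% = vehicle and 100% = reference compound; higher means more ethidium bromide displaced from hairpin DNA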
TRPC4 block = inhibitors of mouse TRPC4 channel, primary screen, Fluo4 calcium, HEK293 TRPC4beta/mu-opioid cells | Short transient receptor potential channel 4 (Mus musculus), Q9QUQ5 | DAMGO-evoked Fluo4 calcium flux; stronger effect = lower value | B-score at 10 µM | 300,000 tested, 0.39% active;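 active means B-score over 3 SD under the library average, no early fluorescence shift, positive overall ratio signal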
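Material: HEK293 cells with stable TRPC4beta plus mu-opioid receptor expression / Probe or stimulus: DAMGO in two steps, submaximal then maximal / Compound: single concentration per test compound / Technique: kinetic Fluo4 fluorescence imaging of calcium influx / Read-out: per-well B score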
TRPC6 inh = mouse TRPC6 channel inhibitors, primary screen, cell-based, HEK293, membrane potential dye; AID 2553, 2010; 310,000 tested, 1.1% active; B-score at 10 µM; ACh-evoked depolarization; stronger effect = lower value;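 active means B-score under library mean minus 3 SD, initial fluorescence not abnormally high, positive integrated signal ratio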;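 further: B-score derived from integrated fluorescence ratio over the kinetic read; more negative B-score means stronger inhibition of depolarization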
TRPC4 agonist = activators of mouse TRPC4 channel, primary screen, Fluo4 calcium, HEK293 TRPC4beta/mu-opioid cells; Fluo4 calcium fluorescence; stronger effect = higher value; B-score at 10 µM; 310,000 tested, 0.49% active; AID 2237, 2010;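 active means B-score above 5 SD of library B-scores, and initial fluorescence ratio not above library mean plus 5 SD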;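 further: positive B-score marks a calcium rise read as TRPC4 activation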
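Assay system: HEK293 stable line with TRPC4beta plus mu-opioid receptor. Times: dye 45 min RT, read 110 s. Measured by: kinetic Fluo4 calcium fluorescence. Measure: B score of integrated ratio. Controls: assay buffer as low control, maximal DAMGO as high control.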
The depositor's hits bear a star; i = inactive; / = no result shown. Hits are enriched below; roughly 2.3% of the tested compounds scored in any of these assays.

SMILES	TRPC6 act	TRPC4 PAM	DNA FID counter	TRPC4 block	TRPC6 inh	TRPC4 agonist
Cc1ccc(-n2ncc3c2CC(C)(C)CC3NC(=O)CCc2c(C)noc2C)cc1 (configuration not stated)	i	i	-56	i	i	i
CC1=CC(C)(C)N(C(=O)CCl)c2cc(C)ccc21	i	i	34	i	i	i
COc1ccc(C2C(C(C)=O)=C(O)C(=O)N2c2ccc(Br)cc2)cc1 (configuration not stated)	i	i	-39	-5*	i	i
COc1cccc(N=Nc2c(N)[nH][nH]c2=O)c1	i	14*	-7	i	i	i
Cc1ccc(Nc2ncc3c(n2)CC(C)(C)CC3=O)cc1	i	18*	-15	i	i	i
Nc1nc(Cl)cc(N2CCC(c3cc(-c4ccc(Cl)cc4)n[nH]3)CC2)n1	i	i	-23	i	i	i
CC1(C)C(=O)OC(C(=O)c2ccc(C(C)(C)C)cc2)C(C)(C)C1=O (configuration not stated)	i	13*	-32	i	i	i
Cc1cccc(C(=O)NC(=S)NNC(=O)c2cccs2)c1	i	i	1	i	i	236*
CC(=O)NCCc1nc2ccccc2n1CCc1ccccc1	i	i	13	i	i	i
Cc1ccc(CN2CCN(/N=C/C=C/c3ccccc3[N+](=O)[O-])CC2)cc1	i	14*	1	i	i	i
Cc1cc(C)c2nc(C(F)(F)F)c(C#N)c(N)c2c1	i	i	1	i	i	i
O=C(c1ccccc1)c1coc2ccc(O)c(CN3CCOCC3)c12	i	i	2	i	i	i
O=C(COC(=O)Cc1cccc(C(F)(F)F)c1)NC1CCS(=O)(=O)C1 (configuration not stated)	i	i	/	i	i	i
COc1ccc(F)cc1C(=O)C1CCCN(Cc2ccc3c(c2)OCCO3)C1 (configuration not stated)	i	i	6	-7*	i	i
COc1cc(/C=C2\CCC/C(=C\c3ccc(O)c(OC)c3)C2=O)ccc1O	i	i	-15	-6*	i	i
Cc1cc(=O)oc2cc(N3C(=O)CC(Cc4ccccc4)C3=O)ccc12 (configuration not stated)	i	13*	-5	i	i	i
CN(C)CCNC(=O)c1ccc(Sc2ccc(Br)cc2)c([N+](=O)[O-])c1	i	i	39*	i	i	i
COc1ccc(CN2CCN(C(=O)c3ccc(F)cc3)CC2)c(OC)c1	i	i	-10	-6*	i	i
CCOC(=O)c1c(NC(=O)CSc2nnnn2-c2ccccc2)sc2c1CC(C)(C)NC2(C)C	i	i	41*	i	i	i
CCOC(=O)C1CCCN(CC(=O)c2ccc(F)cc2)C1 (configuration not stated)	i	i	0	i	i	81*
COc1ccc(C(=O)N2CCCC(Nc3ccc(C)c(C)c3)C2)c(OC)n1 (configuration not stated)	i	i	-24	i	i	i
CCOC(=O)C1(Cc2ccccc2C)CCCN(Cc2ccc(NC(C)=O)cc2)C1 (configuration not stated)	i	i	15	-9*	i	i
CC(OC(=O)Cn1cnc2c1c(=O)n(C)c(=O)n2C)C(=O)Nc1ccc(Cl)cc1 (configuration not stated)	i	i	/	-8*	i	i
CCCCCCCCn1c2c(c(=N)c3ccccc31)CCC2	i	i	25	i	i	i
O=C(COc1ccc(Br)cc1)c1ccc2c(c1)CCCC2	i	12*	0	i	i	i
COc1ccc(Nc2nc(-c3cccs3)nc3ccccc23)c(OC)c1	i	i	5	i	i	i
COc1ccc(-n2nnnc2SCC(=O)Nc2cccc(O)c2)cc1	i	i	-6	i	i	i

Assay outcomes (PubChem)
